# Bioassay records as filed in PubChem.
# Calpain2 inh: inhibitors of pig calpain II, primary screen, biochemical, fluorogenic peptide substrate, 1536-well; purified calpain II, 30 min; inhibition, % at 16 µM; hit rate 0.37% among 220,000; AID 1236, 2008;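 active means inhibition above about 50%, limit read from the data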
# FXIIa inh 1536: human FXIIa protease inhibitors, primary screen, biochemical, 1536-well; Coagulation factor XII (Homo sapiens), P00748; inhibition, % at 5 µM; purified FXIIa, Boc-QGR-AMC fluorogenic substrate, 2 h; AID 800, 2007; hit rate 0.3% among 220,000; in the data active means inhibition above about 40%;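 further: 0% = enzyme with no compound and 100% = blank without enzyme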
# Target sequence (P00748 20-372 limits assumed): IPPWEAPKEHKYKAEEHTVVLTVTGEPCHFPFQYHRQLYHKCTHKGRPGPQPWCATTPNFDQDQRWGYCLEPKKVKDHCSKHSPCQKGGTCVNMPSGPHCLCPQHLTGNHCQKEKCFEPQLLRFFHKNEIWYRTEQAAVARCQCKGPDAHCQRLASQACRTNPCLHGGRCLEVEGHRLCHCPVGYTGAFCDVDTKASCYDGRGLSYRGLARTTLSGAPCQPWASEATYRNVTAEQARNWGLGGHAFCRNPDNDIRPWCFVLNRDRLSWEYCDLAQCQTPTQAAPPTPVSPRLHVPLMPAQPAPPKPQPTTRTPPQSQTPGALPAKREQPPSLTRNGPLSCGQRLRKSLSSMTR
# Target sequence (P00748 373-615 limits assumed): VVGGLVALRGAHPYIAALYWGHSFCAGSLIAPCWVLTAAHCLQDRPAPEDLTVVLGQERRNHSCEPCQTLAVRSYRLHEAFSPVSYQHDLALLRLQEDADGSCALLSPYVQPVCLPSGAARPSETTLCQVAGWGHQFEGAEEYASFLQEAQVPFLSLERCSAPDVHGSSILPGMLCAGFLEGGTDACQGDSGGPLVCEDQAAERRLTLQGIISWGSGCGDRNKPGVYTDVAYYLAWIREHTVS
# hK5 inh: human KLK5 protease inhibitors, primary screen, biochemical, 1536-well; Kallikrein-5 (Homo sapiens), Q9Y337; recombinant hK5, fluorogenic AMC substrate cleavage; inhibition, % at 5 µM; hit rate 0.59% among 210,000; AID 873, 2007;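 active means inhibition of 40% or more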;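 further: 0% = enzyme controls without compound and 100% = no-enzyme blanks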
# FXIa inh 1536: human FXIa protease inhibitors, primary screen, biochemical, 1536-well; inhibition, % at 5 µM; hit rate 0.14% among 220,000; purified FXIa, Boc-Glu-Ala-Arg-AMC fluorogenic substrate; AID 798, 2007;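 active means inhibition of at least 40%; inactive means inhibition below 40%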;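 further: fluorescence of freed AMC excited at 355 nm; 0% = enzyme without compound and 100% = no enzyme blank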
# thrombin 1536: human alpha-thrombin inhibitors, primary screen, counter-screen for coagulation protease inhibitor project, biochemical, 1536-well, fluorogenic AMC substrate | Boc-VPR-AMC fluorogenic substrate cleavage | inhibition, % at 5 µM | AID 1046, 2008 | hit rate 0.26% among 220,000 | Prothrombin (Homo sapiens), P00734;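 active means inhibition at or above 40%; inactive means inhibition below 40%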;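 further: 0% = enzyme with no compound and 100% = wells without enzyme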
#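 Material: human alpha-thrombin enzyme / Medium: pH 7.5 Tris (50 mM) with NaCl 150 mM, Tween 20 0.05% / Compound: single-point dosing at 5 µM, 0.2% DMSO / Incubation: enzyme reaction carried out at room temperature / Detection: AMC fluorescence, 355/460 nm / Read-out basis: percent inhibition scaled between no-compound controls and no-enzyme blanks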
# Numbers without * were called inactive; . = no result given. Hits are enriched below; roughly 1.4% of the tested compounds scored in any of these assays.
SMILES,Calpain2 inh,FXIIa inh 1536,hK5 inh,FXIa inh 1536,thrombin 1536
COc1ccc(C(=O)CSc2nc(C(C)(C)C)nc3ccccc23)cc1,53*,4,-12,-4,2
CN(C)CC(O)CN(c1ccccc1)c1ccccc1 (stereo unspecified),-20,8,0,0,-2
CCOC(=O)C1=C(CC)Nc2ccccc2N=C1NC(=O)CCN1C(=O)C2CCCCC2C1=O (stereo unspecified),29,24,54*,32,36
Cc1ccc(NCCC(=O)c2ccc(Cl)cc2)cc1C,21,13,47*,4,8
COc1ccc(CCn2c(C)cc(C(=O)CCl)c2C)cc1OC,23,103*,24,30,.
O=C(NCc1ccc2c3c(cccc13)C(=O)N2)c1cccs1,-52,42*,56*,57*,8
CCc1ccc[n+](-c2[nH]c(=O)sc2/C=N/NC([S-])=Nc2ccccc2)c1,41,-1,17,-10,34
O=C(/C=C/c1cccc(Cl)c1)NCc1ccncc1,23,17,47*,14,9
Nc1nonc1C(=O)NCCNCc1ccccc1OCc1ccccc1F,14,10,-27,-1,-6
CN(C)C(=O)CSC1c2ccccc2C(=O)N1c1ccccc1 (stereo unspecified),16,11,78*,3,7
Cc1cc(N2C(=O)CC(Cc3ccc(Cl)cc3)C2=O)no1 (stereo unspecified),-22,18,40*,-3,5
C#CCOc1ccccc1C(N)=O,-154,7,0,2,-7
Cc1ccc(NC(=S)Nc2cccc3cnccc23)cc1,13,4,-3,-2,-1
O=C(CSc1nnc(-c2ccccc2)c(-c2ccccc2)n1)Nc1ncc(Cl)cc1Cl,-35,3,-4,1,-2
Cc1cc(C)n2nc(SCC(=O)Nc3ccc(F)cc3)nc2n1,17,41*,-17,17,-4
Cc1ccc2c(CC(=O)Nc3cccc(S(=O)(=O)N4CCOCC4)c3)coc2c1,51*,5,-2,-2,9
Cc1ccc(S(=O)(=O)NCC(=O)N2CCC(C)CC2)cc1,-4,5,-3,-9,-8
CC(C)OCCCn1c(=S)[nH]c2cc3c(cc2c1=O)OCO3,14,21,45*,19,44*
CCOc1ccc(-c2nc(C#N)c(NCC(C)C)o2)cc1,-141,-12,151*,-9,-3
CC(C)CNc1nc(SCC(=O)Nc2ccccc2)nc(N2CCOCC2)n1,-9,8,-5,-2,-10
N#Cc1ccccc1NC(=O)COC(=O)COc1ccccc1[N+](=O)[O-],-18,14,2,3,42*
COc1ccc(C)cc1NC(=O)C1CCCN(S(=O)(=O)c2cnc[nH]2)C1 (stereo unspecified),9,16,7,18,11
Cc1cc(C)n2nc(SCc3nnc(SCc4ccccc4C)s3)nc2n1,0,23,-13,4,5
CN(CCc1ccccn1)C(=S)NC(=O)c1ccco1,52*,9,-5,-1,-7
COc1ccccc1C(=O)N1c2ccccc2Sc2ccccc21,29,-1,-5,0,-8
COc1ccccc1NC(=O)c1sc(NC(=O)c2ccco2)c(C#N)c1C,-38,7,-7,-9,-4
O=C(O)CSc1cccc[n+]1[O-],-1,14,-8,5,5
CN(C)c1ccc(N=Nc2ccccc2C(=O)OCC(=O)NC2CCCC2)cc1,31,4,5,-4,-8
CC(C)NC(=O)CN1CCN(Cc2nc(C(c3ccccc3)c3ccccc3)no2)CC1,-28,3,-3,-3,-10
